Source: PubChem (several laboratories)
H9c2 protect – myocardial damage modulation in H9c2 cells. H9c2 cardiomyocytes, H2O2 injury protection, ATPLite, 2 h. protection from H2O2 cell death, % at 20 µM. 360,000 tested, 0.63% active;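 active = compounds giving at least 50% protection of heart cells from peroxide-induced death in the single-dose screen, raw or plate-pattern-corrected value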
CHOP inh – CHOP inhibition in unfolded protein response. CHO-K1 CHOP-promoter luciferase, tunicamycin-induced, 15-18 h. inhibition, % at 10 µM. 220,000 tested, 3.8% active;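 active = compounds that reduced the stress-induced luciferase reporter signal by more than about 70% of percent inhibition, limit read from the data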
UPR CHOP act – apoptotic UPR (CHOP) activation; CHO-CHOP luciferase reporter, luminescence; percent of tunicamycin response over DMSO baseline; activation, % at 10 µM; 330,000 tested, 0.34% active;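 active = at 10 µM dose, activation of 40% or more, normalized to positive control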
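Test system: CHO CHOP reporter cells. Input: 500 CHO-CHOP cells per well. Medium: F12 with 10% FBS. Technique: luciferase luminescence. Measure: percent activation relative to tunicamycin control. Dosing: 10 µM compound, 0.5% DMSO. Timing: 16-18 h cell attachment, then 6 h compound exposure, 37 °C.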
hiPSC survival – increases survival of single human iPS cells; survival enhancement, % at 20 µM; hiPSC single-cell survival, ATPlite luminescence; 100% = ROCK inhibitor wells, 0% = DMSO; 360,000 tested, 0.044% active; in the data active = survival enhancement above about 18%;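 note: cells exposed to compounds for 16 hours before the ATP read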
XBP1 UPR activ – activators of adaptive arm of unfolded protein response (XBP1) | CHO-XBP1 luciferase reporter, IRE1-XBP1 UPR activation, luminescence; percent of tunicamycin response, DMSO as zero | activation, % at 20 µM | 330,000 tested, 0.33% active | AID 463104;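 active = versus positive control, 20 µM dose yields 30% or more activation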
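Assay system: CHO-XBP1 luciferase reporter cells; Schedule: 6 h treatment, 37 °C; Detection: glow luminescence from Steady-Glo reagent; Benchmarks: high control tunicamycin 10 µg/mL final, low control DMSO vehicle only.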
Large screens that a line does not name were inactive. The full list was thinned out, with hits kept by preference.

CCOC(=O)Cc1csc(NC(=O)CSc2nnc(-c3ccc(F)cc3)o2)n1	CHOP inh 78.2
Cc1ccnc(N2C3CCC2CC(O)(c2ccccc2)C3)n1 (stereo not given)	none
Cc1ccc2cc(CN(CCCN(C)C)C(=O)NCc3ccccc3)c(=O)[nH]c2c1C	CHOP inh 74.1
CCN=C1SC(CC(=O)Nc2ccc(C(F)(F)F)cc2)C(=O)N1CC (stereo not given)	CHOP inh 82
COc1cccc2cc(-c3cc(=O)oc4ccc(OCC(C)=O)cc34)oc12	H9c2 protect 62.8 (no result: CHOP inh)
Cn1ncc(C#N)c1/N=C/N(Cc1ccccc1)Cc1ccccc1	CHOP inh 89.2
Cc1ccc2nc(NC(=O)c3ccc4c(c3)OCO4)sc2c1	CHOP inh 93.2
COc1ccccc1Cc1c(-c2ccc(C#N)cc2)nc2c(C)cc(Br)cn12	none (no result: CHOP inh, UPR CHOP act, XBP1 UPR activ)
O=C(CSc1cccc(C(F)(F)F)c1)NC(=O)NCc1ccco1	CHOP inh 82.2
CCOC(=O)c1nnn(-c2nonc2N)c1CN1CCCCCC1	none
CC(C)(C)S(=O)(=O)N1C[C@H]2CC/C=C\C/C(c3ccccc3)=C\2[C@@H]1CCO	none (no result: CHOP inh, UPR CHOP act, XBP1 UPR activ)
O=C(CN1C(=O)NC2(CCCCCC2)C1=O)c1ccc(Cl)s1	none (no result: CHOP inh)
O=C(NCc1ccccc1Cl)c1ccc2nc([C@H]3C[C@H](O)[C@@H](CO)O3)[nH]c2c1	none (no result: CHOP inh, UPR CHOP act, XBP1 UPR activ)
O=C(COC(=O)c1cc(=O)[nH]c2ccc(Br)cc12)c1ccccc1	none
Cc1cccc(-c2nnc(NC(=O)c3ccc(Cl)cc3)o2)c1	CHOP inh 79.5
O=c1[nH]cnc2c1cnn2Cc1ccccc1Cl	none (no result: CHOP inh)
COc1cccc(CNC(=O)Cc2ccc(OC)c(S(=O)(=O)N3CCOCC3)c2)c1	none (no result: CHOP inh)
Cc1ccc2c(c1)NC(=O)C(CC(=O)NCCCN1CCN(c3cc(Cl)ccc3C)CC1)O2 (stereo not given)	CHOP inh 78.7
CCOc1ccccc1OCCCC(=O)Nc1cc(S(=O)(=O)N2CCCCC2)ccc1C	none (no result: CHOP inh, UPR CHOP act, XBP1 UPR activ)
COc1ccc(CNC(=O)C(C)OC(=O)c2cccc(N(C)C)c2)cc1 (stereo not given)	none (no result: CHOP inh)
CN1C(=O)CSC1=NC12CC3CC(CC(C3)C1)C2	CHOP inh 73
COc1ccccc1Nc1nc(-c2sc(NC(=O)c3ccc([N+](=O)[O-])cc3)nc2C)cs1	XBP1 UPR activ 32 (no result: H9c2 protect, hiPSC survival)
CCCc1sc(N/N=C/c2ccccn2)nc1-c1ccc(F)cc1	CHOP inh 87.4
O=C1CC(c2ccccc2)CC(O)=C1C=Nc1ccccc1 (stereo not given)	none
COc1ccc(Br)cc1C(=O)Nc1cccc(NC(=O)c2ccco2)c1	H9c2 protect 63.6
COC(=O)c1cc(Nc2cc(C)c3ccc(O)cc3n2)cc(C(=O)OC)c1	CHOP inh 71.0
CCOc1ncccc1C(=O)Nc1cccc(-c2nc3cccnc3s2)c1	H9c2 protect 64
CCOc1cc2[nH]c(=S)n(CCCC(=O)NCc3ccco3)c(=O)c2cc1OCC	CHOP inh 82
O=C(CNc1ccccc1)N/N=C/c1cn(-c2ccccc2)nc1-c1ccccc1	CHOP inh 95.9
CCOC(=O)c1sc2nc(NC(=O)C3CC3)sc2c1C	CHOP inh 98.7
CCCC(=O)NC(=S)Nc1cccc(Cl)c1N1CCCC1	CHOP inh 81.2
CCN(CC)c1nc(C)c2c(c1C#N)CC(C)(C)OC2	CHOP inh 74.1
Cc1ccccc1OCC(=O)NC(=S)Nc1ccc(S(=O)(=O)NC2CCCCC2)cc1	CHOP inh 77.3
C=CCNCCCOc1ccc(Cl)cc1C(C)(C)C	CHOP inh 72
CN(C)Cc1ccccc1CNC(=O)c1ccc(Cl)c(S(=O)(=O)NC2CC2)c1	none (no result: CHOP inh, UPR CHOP act, XBP1 UPR activ)
CN(C)S(=O)(=O)c1ccc(C(=O)OCC(=O)Nc2sc3c(c2C#N)CCCCC3)cc1	none
COc1cc(/C=N/NC(=O)Cn2nc([N+](=O)[O-])cc2C)cc(Br)c1OCc1ccccc1	none
CN(CC(=O)Nc1ccc(F)c(F)c1F)C(=O)CCCc1nc2ccccc2c(=O)[nH]1	none (no result: CHOP inh)
COc1cc(C(=O)O/N=C2/C=C(C)C(=O)C=C2C)cc(OC)c1OC	UPR CHOP act 96
CCOC(=O)Cc1csc(NC(=O)c2cc3c(s2)CCCC3)n1	none
Nc1ncnc(Sc2ccccc2)c1[N+](=O)[O-]	none
CCN=C1SC(CC(=O)Nc2ccc(N3CCOCC3)cc2)C(=O)N1CC (stereo not given)	none
O=[N+]([O-])c1ccc(/C=N/n2cnc3ccccc32)s1	CHOP inh 83.2
CCOC(=O)c1cc2c(nc1C)-c1cc(Cl)cc(Cl)c1OC2O (stereo not given)	CHOP inh 88.7
Cc1cccc(N2CCN(C(=O)c3cc4c(=O)n(C)c5ccccc5c4n3C)CC2)c1C	CHOP inh 79
O=C(N=Nc1c(O)[nH]c2ccccc12)c1ccc(CN2CCOCC2)cc1	none
CC1CCCC(n2c(=S)[nH]c3ccccc3c2=O)C1C (stereo not given)	CHOP inh 94
O=C(COc1ccc(Cl)cc1Cl)Nc1c(-c2cccs2)nc2ccccn12	CHOP inh 85.1
CN(C)CCN1CCN(C2CN(Cc3cn(Cc4ccccc4)nn3)S(=O)(=O)C2)CC1 (stereo not given)	none (no result: H9c2 protect, CHOP inh, UPR CHOP act, XBP1 UPR activ)
Cc1ccccc1Cn1c(=O)n(CCC(=O)NCc2ccc3c(c2)OCO3)c(=O)c2ccccc21	CHOP inh 87
CCc1ccccc1N1CC(C(=O)Nc2cc(S(=O)(=O)N3CCCC3)ccc2Cl)CC1=O (stereo not given)	none (no result: CHOP inh)
CCOc1ccc(CC(=O)Nc2c(C(N)=O)oc3ccc(Br)cc23)cc1OCC	H9c2 protect 78.2
O=C(c1ccccc1)N(CCCl)C(=O)N(CCCl)C(=O)c1ccccc1	none (no result: CHOP inh, UPR CHOP act, XBP1 UPR activ)
Cc1cccc(S(=O)(=O)Nc2nc3ccccc3nc2OC(C)C)c1	none (no result: CHOP inh)
Cc1ccc(C(=O)N2[C@@H]3CN(C)C(=O)[C@@]2(Cc2ccccc2)[C@H]2C(=O)N(C)C(=O)[C@@H]32)cc1	none (no result: CHOP inh, UPR CHOP act, XBP1 UPR activ)
CSc1nc(C)cc(SCC(=O)Nc2ccccc2)n1	none
CC1CC(=O)Nc2ccccc2N1C(=O)COc1ccccc1C(N)=O (stereo not given)	none (no result: CHOP inh, UPR CHOP act, XBP1 UPR activ)
COc1ccc(-c2c(C#N)c(N)nc3c2CCc2ccccc2-3)cc1OC	none (no result: H9c2 protect, hiPSC survival)
Cc1ccsc1-c1cc2nc(Nc3ccc(F)cc3)n(C)c(=O)c2s1	none (no result: CHOP inh, UPR CHOP act, XBP1 UPR activ)
CON/C=C(\C=Nc1ccccc1)c1ncc(C(F)(F)F)cc1Cl	CHOP inh 89.4
O=c1cc(N2CCCCC2)c(-c2ccccc2)nn1Cc1ccccc1Cl	CHOP inh 90
COc1ccc(C2=CC(=O)C[C@H](c3ccc(OC)c(OC)c3)C2)cn1	hiPSC survival 45.5 (no result: CHOP inh)
CCOc1ccc(C(=O)Nc2cc(-c3nc4ccccc4[nH]3)ccc2C)cc1[N+](=O)[O-]	none
CCOC(=O)c1cc(-c2ccccc2)sc1NC(=O)CC	none
C[C@@H]1CCCCO[C@@H](CN(C)C(=O)CCC(F)(F)F)[C@@H](C)CN([C@H](C)CO)C(=O)c2cc(N(C)C)ccc2O1	none (no result: CHOP inh, UPR CHOP act, XBP1 UPR activ)
Cc1cc(C)c(C(O)c2ncc(-c3cccc(F)c3)[nH]2)c(C)c1 (stereo not given)	none (no result: CHOP inh, UPR CHOP act, XBP1 UPR activ)
